What was measured:
[1] = Chemical stability assessed as half-times of wortmannin formation at pH 6.8 in phosphate buffer saline; type: physicochemical
Procedure, shortened: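 Compounds were incubated at 1.5 mM Wm equivalents in PBS, pH 6.8, 37°C. Wm (or NBD-Wm) formation was followed by reverse-phase C18 HPLC with methyl-4-hydroxybenzoate as internal standard. For NBD derivatives, 10% acetonitrile and 5% DMSO were added to keep the released product in solution. Half-lives of formation were derived from this.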

A549 [2] = assay: Cellular uptake in human A549 cells at 10 uM by FACS relative to initial rate; type: ADME, cell-based; conditions: a549, 10 µM
Procedure, shortened: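 A549 cells incubated with 10 μM NBD-labelled compound for varying times, then detached with trypsin and analysed by FACS. Fluorescence over time is expressed as relative cellular fluorescence: the geometric mean of exposed cells divided by the geometric mean of unexposed cells.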

A549 [3] = assay: Antiproliferative activity against human A549 cells after 48 hrs by SRB method; type: functional, cell-based; conditions: A549, 48 h

| Compound | Activity [1] | Drug uptake (A549 [2]) | IC50 (A549 [3]) |
| --- | --- | --- | --- |
| COC[C@H]1OC(=O)/C(=C\N(C)c2ccncc2)C2=C(O)C(=O)C3=C([C@H](OC(=O)CCCCN(C)c4ccc([N+](=O)[O-])c5nonc45)C[C@]4(C)C(=O)CC[C@@H]34)[C@]21C | 1.87 h | 1.199 | 9.99 µM |
| COC[C@H]1OC(=O)/C(=C\N(C)c2ccncc2)C2=C(O)C(=O)C3=C([C@H](OC(C)=O)C[C@]4(C)C(=O)CC[C@@H]34)[C@]21C | 2.3 h | 1 | 9.86 µM |
| COC[C@H]1OC(=O)c2coc3c2[C@@]1(C)C1=C(C3=O)[C@@H]2CCC(=O)[C@@]2(C)C[C@H]1OC(C)=O [WORTMANNIN] |  |  | 11.4 µM |
| COC[C@H]1OC(=O)/C(=C\NCCCCCC(=O)O)C2=C(O)C(=O)C3=C([C@H](OC(=O)CCCCN(C)c4ccc([N+](=O)[O-])c5nonc45)C[C@]4(C)C(=O)CC[C@@H]34)[C@]21C | > 100 h | 0.0271 | 48.7 µM |
| COC[C@H]1OC(=O)/C(=C\N(C)CCCCCC(=O)O)C2=C(O)C(=O)C3=C([C@H](OC(C)=O)C[C@]4(C)C(=O)CC[C@@H]34)[C@]21C | 8.7 h |  | 0.96 µM |
| COC[C@H]1OC(=O)/C(=C\N(C)CCCCCC(=O)O)C2=C(O)C(=O)C3=C([C@H](OC(=O)CCCCN(C)c4ccc([N+](=O)[O-])c5nonc45)C[C@]4(C)C(=O)CC[C@@H]34)[C@]21C | 8 h | 0.187 | 3.85 µM |
| COC[C@H]1OC(=O)/C(=C\NCCCCC(NC(C)=O)C(=O)O)C2=C(O)C(=O)C3=C([C@H](OC(C)=O)C[C@]4(C)C(=O)CC[C@@H]34)[C@]21C (stereo partly drawn) | > 100 h |  | 29.8 µM |
| COC[C@H]1OC(=O)c2coc3c2[C@@]1(C)C1=C(C3=O)[C@@H]2CCC(=O)[C@@]2(C)C[C@H]1OC(=O)CCCCN(C)c1ccc([N+](=O)[O-])c2nonc12 |  | 1 | 12.2 µM |
| COC[C@H]1OC(=O)/C(=C\N2CCCC2C(=O)O)C2=C(O)C(=O)C3=C([C@H](OC(C)=O)C[C@]4(C)C(=O)CC[C@@H]34)[C@]21C (stereo partly drawn) | 9.9 h |  | 1.79 µM |
| COC[C@H]1OC(=O)/C(=C\NCCCCC(=O)O)C2=C(O)C(=O)C3=C([C@H](OC(C)=O)C[C@]4(C)C(=O)CC[C@@H]34)[C@]21C | > 100 h |  | 27.9 µM |
